Screens (PubChem BioAssay)
Many of the other results were omitted from the sample, so hits are more common in it than they were.
Redox H2O2 prof: compounds producing H2O2 with reducing agent – biochemical, NIH compound library profiling, artefact control for MLSCN library redox annotation, primary screen. actives 0.03% (n = 200,000). AID 878, 2007. activation, % at 10 µM. DTT-dependent redox cycling H2O2, phenol red/HRP absorbance; 100% = 100 µM peroxide control, 0% = buffer;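 active means activation of at least 50% relative to the plate's high and low controls in the primary single-dose screen; inactive means activation below 50%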;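 further: compound incubated with DTT at 0.8 mM final as the reducing agent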
MPTP inh: mitochondrial permeability transition pore inhibitors, primary screen, biochemical, isolated mouse mitochondria, absorbance. Ca2+ swelling absorbance, 30 min. inhibition, % at 10 µM. actives 1.4% (n = 360,000);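 active means inhibition of 50% or more, scaled per plate between neutral and stimulator controls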
Hep lipid drop: inhibitors of hepatocyte lipid droplet formation, primary screen, imaging, high-throughput imaging, BODIPY stain | actives 0.4% (n = 240,000) | inhibition, % at 6.5 µM | AML12 mouse hepatocytes, oleate lipid droplets;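 active means lipid droplet intensity inhibited by at least 50%, with more than 500 cells counted; inconclusive means wells with under 300 cells, treated as cytotoxic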
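Test system: AML12 hepatocytes (mouse); reagent: oleate loading, 100 µM; dosing: one dose, 6.5 µM compound; incubation: overnight exposure; signal: fluorescence imaging, 20x objective, two fields per well; read-out basis: % inhibition of corrected integrated BODIPY droplet signal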
L major viab: Leishmania major promastigote growth inhibition, primary screen; inhibition, % at 10 µM; Leishmania major promastigotes, resazurin fluorescence viability; AID 1063, 2008; actives 9% (n = 200,000); in the data active means inhibition above about 50%;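 further: promastigotes grown with compound for 44 hours at 28 °C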
T cruzi repl: inhibitors of intracellular T. cruzi growth, primary screen, luminescence, NIH3T3 host cells; actives 1.4% (n = 300,000); T. cruzi beta-gal in NIH3T3, 90 h; AID 1885, 2009; inhibition, % (test concentration not listed);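 active means mean inhibition across valid replicates above about 55%, limit read from the data; inconclusive means mean below that limit but half or more replicates reach it; inactive means mean below it, under half of replicates reach it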;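 further: signal also drops with host cell toxicity which is not excluded here; higher percent means less beta-gal luminescence so fewer parasites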
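Assay system: NIH/3T3 fibroblasts plus reporter T. cruzi. Amount: NIH/3T3 cells, 5,000 per well. Buffer or medium: DMEM, 2% fetal bovine serum. Doses: compound pinned at 50 nL/well, DMSO. Schedule: ≥90 h infection period, 3 h prior cell attachment. Signal: luminescent β-galactosidase signal after 60 min lysis. Read-out: parasite load inhibition, %.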
A number is an active result; i = inactive; ? = inconclusive; nt = no result given.

SMILES	Redox H2O2 prof	MPTP inh	Hep lipid drop	L major viab	T cruzi repl
O=C(/C=C/c1ccccc1Cl)Nc1ccncc1	i	i	nt	99.9	i
COc1cccc2sc(Nc3nnc(-c4ccccc4Cl)o3)nc12	i	i	i	97.4	i
Cc1c(Br)c([N+](=O)[O-])nn1C(C)C(=O)N1CCc2ccccc2C1 (configuration not stated)	nt	i	i	nt	i
O=C(Nc1nc2ccccc2n1Cc1ccc(Cl)cc1)c1ccco1	i	i	nt	i	76
O=C(CCNC(=O)Cn1ccc2ccccc2c1=O)NCCc1ccc(Cl)cc1	i	i	i	55	i
COc1ccc(C(c2nnnn2Cc2ccccc2)N2CCN(c3nc4ccccc4s3)CC2)cc1OC (configuration not stated)	i	i	i	100	i
COCCCNC1=C(Cl)C(=O)c2ccccc2C1=O	nt	i	i	nt	i
CCOc1cc([N+](=O)[O-])c2nc(N)sc2c1	nt	i	i	nt	i
O=C(O)CCCC(=O)N1N=C(c2ccccc2)CC1c1cccs1 (configuration not stated)	nt	i	i	nt	i
CN(C)CCCNC(=O)/C(=C\C=C\c1ccccc1)NC(=O)c1ccc([N+](=O)[O-])cc1	nt	i	i	nt	i
O=C(Cn1cc(CNC(=O)C2CCCCC2)nn1)Nc1cc(C(F)(F)F)ccc1Cl	nt	i	nt	nt	nt
Cn1c(=Nc2ccccc2)sc2ccccc21	i	i	i	i	i
O=C(C1=NN[C@@H]2C(=O)N(Cc3ccccc3)C(=O)[C@H]12)c1ccc(F)cc1	nt	i	i	nt	i
CC(=O)Nc1ccc2nc(NS(=O)(=O)c3ccc(C)cc3)sc2c1	i	i	i	i	i
CSc1ccc(NC(=O)C2(C)CCN2C(=O)c2sccc2C)cc1 (configuration not stated)	nt	i	nt	nt	nt
CCN(CC)C(=O)c1cc(Cl)ccc1NC(=O)c1ccco1	nt	i	i	nt	i
O=C(OC(c1ccc(NS(=O)(=O)c2ccccc2)cc1)(C(F)(F)F)C(F)(F)F)c1ccccc1	i	i	i	100	i
Clc1ccc(Nc2ccc(NCc3ccccc3)nn2)cc1	i	i	i	91.1	i
Cc1cc(C(=O)Nc2cccc(S(=O)(=O)N3CCCCC3)c2)c2ccccc2n1	i	i	i	i	i
CC(C)(CO)NCc1cc(Br)ccc1OCc1ccccc1	i	i	i	i	i
COc1cc2cc(C(c3nnnn3C3CCCCC3)N(C)C3CCCCC3)c(=O)[nH]c2cc1OC (configuration not stated)	i	i	i	72	i
CN(C)S(=O)(=O)c1cccc(C(=O)OCC(=O)NC2CCCc3ccccc32)c1 (configuration not stated)	i	i	i	i	i
O=S(=O)(NCc1cccc(C(F)(F)F)c1)NCc1ccccc1F	i	i	i	i	i
O=C(CN(c1ccc(F)cc1)S(=O)(=O)c1ccc2c(c1)OCCO2)Nc1ccccc1	i	i	i	80	i
O=c1c2c([nH]c3ccccc13)CCCC2	i	i	nt	54.9	i
SMILES	Redox H2O2 prof	MPTP inh	Hep lipid drop	L major viab	T cruzi repl
Cn1nc(-c2ccc(N3CCN(CCO)CC3)c([N+](=O)[O-])c2)c2ccccc2c1=O	i	i	i	99	i
CSCCC(NS(=O)(=O)c1ccccc1F)C(=O)N1CCCCCC1 (configuration not stated)	nt	i	i	nt	i
COc1cc(N2C(=O)C=CC2=O)c(OC)cc1Cl	nt	i	i	nt	i
CCNc1nc(NCC)nc(N/N=C/c2ccc(Br)cc2)n1	i	i	i	50.4	i
CCc1ccc(NC(=O)N(Cc2cccnc2)Cc2ccco2)cc1	i	i	i	90.3	nt
CN1CCN(c2nc3ccccc3nc2C(C#N)C(=O)OC2CCCCC2)CC1 (configuration not stated)	i	i	nt	90	i
O=S(=O)(c1cnccc1N1CCN(/N=C/c2ccccc2)CC1)N1CCCCC1	i	i	nt	50	i
CSCSC1=C(C#N)C(c2ccc(Cl)cc2)C(C(C)=O)=C(C)N1 (configuration not stated)	i	nt	i	65.5	nt
O=C(c1ccc(F)cc1)N1CCN(c2ccc([N+](=O)[O-])c(N3CCOCC3)c2)CC1	i	i	i	57	i
Cc1ccc([C@H]2C[C@@H](n3cc(C4CC4)nn3)[C@H](O)CN2C(=O)C2CCCCC2)cc1	nt	i	nt	nt	nt
CC(NC(=O)C(c1ccccc1)c1ccccc1)C(=O)N1CCCCC1 (configuration not stated)	i	i	i	52	i
COc1ccc(Cc2[nH]n3c(=O)cc(C)nc3c2-c2ccccc2)cc1	i	i	i	i	i
Cc1ccc(Nc2nc(Cl)nc(N(C)C#N)n2)cc1	i	i	nt	97	i
COc1cc(OC)cc(C(=O)NC2CC3CCC(C2)N3Cc2ccco2)c1 (configuration not stated)	i	i	nt	i	i
Cc1cc(C)cc(OCC(=O)N/N=C/c2ccc([N+](=O)[O-])o2)c1	i	i	i	96	60
O=C(O)c1cccc(-n2nc(-c3ccc(Cl)c([N+](=O)[O-])c3)c3ccccc3c2=O)c1	nt	i	i	nt	i
O=C(N/N=C/c1ccc([N+](=O)[O-])o1)c1ccccc1-n1cccc1	nt	i	i	nt	67
CCOc1ccc(NC(=S)N(CCCN2CCOCC2)Cc2cn(C)c3ccccc23)cc1	i	i	i	60	i
C/C(=N\NC(=O)c1ccc(O)cc1)c1ccc2c(c1)Nc1ccccc1S2	i	i	i	75.4	i
CN(C)CCN(C)Cc1ccccc1Sc1cccc2ccccc12	i	i	i	100	i
c1ccc(Cn2nnnc2C(c2ccccc2)N2CCN(c3nc4ccccc4s3)CC2)cc1 (configuration not stated)	i	i	nt	100	?
O=C(N/N=C/c1ccc(O)cc1)Nc1cccc2nsnc12	i	i	i	53.9	62.1
C/C(=N/NC(=O)CN1CCN(S(=O)(=O)c2ccc(C)cc2)CC1)c1ccco1	nt	i	i	nt	i
CS(=O)(=O)N(CC(=O)Nc1cccc([N+](=O)[O-])c1)c1ccccc1F	i	i	i	i	i
CC(C)(C)C(=O)Nc1ccc(C(=O)COC(=O)c2ccccn2)cc1	nt	i	nt	nt	nt
SMILES	Redox H2O2 prof	MPTP inh	Hep lipid drop	L major viab	T cruzi repl
CN1CCN(S(=O)(=O)c2cccc(S(=O)(=O)c3ccc(Cl)cc3)c2)CC1	i	i	i	i	i
CN(C)S(=O)(=O)c1cccc(C(=O)Nc2ccccc2[N+](=O)[O-])c1	i	i	i	i	i
COc1cc2c(cc1NC(=O)CSc1nc3cc(Cl)ccc3s1)oc1ccccc12	i	i	i	51	i
Cc1cc(C(=O)CSc2nnc(N)s2)c(C)n1CCc1ccc(Cl)cc1	i	i	nt	i	i
O=C(c1ccc(-n2cncn2)c([N+](=O)[O-])c1)N1CCN(S(=O)(=O)c2ccc(F)c(F)c2)CC1	nt	i	nt	nt	i
Cc1cccc(C)c1NC(=O)CN(C)C(=O)C(c1ccccc1)c1ccccc1	i	i	i	86	i
CCC1(c2ccc(Cl)cc2)NC(=O)N(Cc2ccc(C(=O)OC)cc2)C1=O (configuration not stated)	i	i	i	i	i
COc1ccc(CCNC(=S)Nc2cccc3ccccc23)cc1	i	i	i	85	i
COc1ccc(OC)c(CC(NC(C)=O)C(=O)NC2CCN(c3nc(OC)nc(OC)n3)CC2)c1 (configuration not stated)	i	i	i	i	i
COc1ccc2nc(SCC(=O)N3CC(=O)Nc4ccccc43)c(C#N)cc2c1	i	i	i	i	i
CC(=O)/C=C1\OCc2ccccc21	nt	i	nt	nt	nt
